Assay results reported in paper PMC3744103 (Molecular cancer therapeutics, 2013).
Several values for one entry are separate records, joined by “and”; a condition that tells them apart may be missing. Equal entries are not always repeated.

Experiments:
UMUC3 cells [1] = assay: Cell viability, ATPase activity assay; type: cell-based, human
Outline: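 Cells exposed for 48 h to varying concentrations of test compound, with 0.1% DMSO as vehicle control. Viability read by an ATPase-based assay in three independent experiments. UMUC3 kept in DMEM with 10% FBS at 37 °C and 5% CO2. IC50 given with n=3.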

[2] = tested on: SP1 protein expression in UMUC3 cells; assay: Western blotting of cytoplasmic and nuclear extracts for transcription factors; type: cell-based, human; conditions: UMUC3, 5 μM ISO, 12 h
Outline: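 UMUC3 cells in 10-cm dishes were treated with 0.1% DMSO or 5 μM test compound for 12 h. Cytoplasmic and nuclear fractions were prepared with a nuclear/cytosol fractionation kit and stored at −80°C. Immunoblots used an AP-conjugated secondary with ECF detection and GAPDH as loading control. Nuclear SP1 was quantified by scanning relative to C-Jun (n=3).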

RT4 cells = assay: Cell viability, ATPase activity assay; type: cell-based, human; conditions: read-out: IC50, cell viability; RT4, ISO 5–60 μM, 48 h, n=3
[3] = tested on: Cyclin D1 promoter transcriptional activity in UMUC3 cells; assay: Cyclin D1 promoter-driven luciferase reporter assay; type: cell-based, human; conditions: ISO 5μM
Outline: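 UMUC3 cells stably carrying a Cyclin D1 promoter-luciferase reporter were seeded at 1×10^4 per well and treated with 5 μM test compound at 80–90% confluence for the indicated times. Luciferase activity read on a microplate luminometer.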

[4] = tested on: human bladder cancer cells; conditions: cited from earlier work
[5] = tested on: bovine aortic smooth muscle cells (BASMCs); conditions: cited from earlier work
Cl41 cells = assay: Cell viability, ATPase activity assay; type: cell-based, mouse; conditions: normal Cl41 cells, ISO 5–60 μM, 48 h
[6] = tested on: Cyclin D1 protein expression in Cl41 cells; assay: Western blotting of Cyclin D1; type: cell-based, mouse; conditions: normal Cl41 cell line, 24h
[7] = tested on: Cyclin D1 protein expression in UMUC3 cells; assay: Western blotting of Cyclin D1 and cell cycle regulators; type: cell-based, human
[8] = tested on: cyclin d1 mRNA in UMUC3 cells; assay: Semiquantitative RT-PCR; type: cell-based, human; conditions: UMUC3, concentration- and time-dependent (24 h; 5 μM time course)
Outline: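 UMUC3 cells treated with test compound at the indicated concentrations for 24 h, or at 5 μM for the indicated times. Total RNA isolated with TRIzol and reverse transcribed. Cyclin D1 mRNA measured by semiquantitative RT-PCR against GAPDH, with products run on 2% agarose and stained with ethidium bromide.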

[9] = tested on: Cyclin D1 protein expression in RT4 cells; assay: Western blotting of Cyclin D1; type: cell-based, human; conditions: low grade RT4 cell line, 24h
[10] = tested on: endogenous Cyclin D1 and exogenous GFP-Cyclin D1 in UMUC3 transfectants; assay: Western blotting in stable transfectants; type: cell-based, human; conditions: ISO 24 h
Outline: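 UMUC3 cells stably transfected with GFP or GFP-Cyclin D1 constructs were treated with test compound for 24 h. Cells were lysed in 10 mM Tris-HCl (pH 7.4), 1% SDS, 1 mM Na3VO4, and protein was quantified by DC assay. Blots were probed with primary antibodies and an AP-conjugated secondary, with ECF detection.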

[11] = tested on: Cyclin D1 protein expression in RT112 cells; assay: Western blotting of Cyclin D1; type: cell-based, human
[12] = tested on: SP1-dependent transcriptional activity in UMUC3 cells; assay: SP1 luciferase reporter assay; type: cell-based, human; conditions: UMUC3 stable reporter, ISO 5μM, P<0.01
Outline: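 A reporter with three consensus SP1 sites was stably co-transfected with pRL-TK and pSuper into UMUC3 cells. Cells were seeded at 1×10^4 per well and, at 80–90% confluence, exposed to 5 μM test compound for various times. Lysis buffer was Tris-phosphate pH 7.8 with EDTA, Triton X-100 and glycerol. Dual-luciferase read-out gave relative SP1 activity (means±SE, three independent experiments).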

UMUC3 cells [13] = assay: Anchorage-independent growth assay; type: cell-based, human; conditions: UMUC3 in soft agar, concentration-dependent, as low as 5 μM, P<0.01
Outline: (§1)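 UMUC3 cells (DMEM, 10% FBS; stable GFP or GFP-Cyclin D1 transfectants made by co-transfection with pSuper vector) were seeded at 1×10^4 per well in 0.33% soft agar in 10% FBS BME, with or without test compound, over a 0.5% agar bottom layer. Vehicle was 0.1% DMSO. Cultures were kept at 37°C, 5% CO2 for 21 days. Colonies over 32 cells were counted by microscope as colonies per 10,000 seeded cells (mean±SD, 3 experiments).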

[14] = tested on: SP1 binding to Cyclin D1 promoter in UMUC3 cells; assay: ChIP assay; type: cell-based, human; conditions: UMUC3, ISO 5 μM, 12 hours
Outline: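 Chromatin immunoprecipitation (EZ-ChIP kit) on UMUC3 cells left untreated or given 5 μM test compound for 12 h. Precipitated DNA amplified by PCR with primers covering the SP1-binding region −92 to +27 of the human Cyclin D1 promoter.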

[15] = ISO pharmacokinetics in mouse serum, LC/MS/MS; type: in vivo, mice; conditions: for Caverage ± SD, serum ISO concentration: mouse serum, 150 mg/kg gastric gavage, n=3
Outline: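 Male […] mice (20–25 g, 30 total) received 150 mg/kg by gastric gavage; three were killed per time point from 0.033 to 4 h. Serum (centrifuged 4000 rpm, 30 min; stored −20 °C) extracted with methanol, filtered 0.45 μm and run on LC/MS/MS: negative ESI, MRM, m/z 257.0/241.1, naringenin 271.1/151.1. Parameters derived by non-compartmental analysis.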

UMUC3 cells [16] = assay: Cell cycle and apoptosis analysis by flow cytometry; type: cell-based, human; conditions: UMUC3, 5 μM ISO; for cells in G0/G1 (growth arrest): control 47.58%
[17] = tested on: UMUC3 (GFP) and UMUC3 (GFP-Cyclin D1) cells; assay: Anchorage-independent growth in soft agar, stable transfectants; type: cell-based, human; conditions: UMUC3 (GFP) vs UMUC3 (GFP-Cyclin D1) in soft agar
Outline: as §1

UMUC3(GFP) cells = assay: Cell cycle analysis by flow cytometry in stable transfectant; type: cell-based, human; conditions: ISO 24 h, control 62.74%
cardiac hypertrophy = conditions: by anti-oxidative activity; cited from earlier work
UMUC3 cells [18] = assay: Cell morphology observation; type: cell-based, human; conditions: UMUC3, 20 μM ISO, 24 hours
[19] = tested on: UMUC3(GFP-Cyclin D1) cells; assay: Cell cycle analysis by flow cytometry in stable transfectant; type: cell-based, human; conditions: ISO 24 h, control 51.01%
[20] = mice, 150 mg/kg oral, non-compartmental model

COc1cc(/C=C/c2cc(O)cc(O)c2)ccc1O [ISO, Isorhapontigenin]
cell proliferation (UMUC3 cells [1]; UMUC3, 5 μM ISO): inhibition of cell proliferation | IC50 (UMUC3 cells [1]; read-out: IC50, cell viability, UMUC3, ISO 5–60 μM, 48 h, n=3): 22.4 ± 3.3 µM | SP1 protein expression [2]: only downregulated SP1 protein expression | expression, activation or nuclear translocation of C-FOS, P-C-JUN(ser 73), P-C-JUN(ser63), C-JUN, HSF-1, P-ATFII, P-NF-κB p65, NF-κB p65 [2]: did not show any observable inhibition | IC50 (RT4 cells): 38.6 ± 2.9 µM | Cyclin D1 transcription, SP1 mutant reporter ([3]; UMUC3/SP1mut-Cyclin D1-Luc transfectant): did not shown a significant inhibition of Cyclin D1 transcription | Cyclin D1 transcription, WT reporter ([3]; UMUC3/WT Cyclin D1-Luc transfectant): inhibited Cyclin D1 transcription | Cyclin D1 promoter transcriptional activity ([3]; UMUC3 stable reporter, time-dependent, P<0.01): marked inhibition of Cyclin D1 promoter transcriptional activity | apoptosis ([4]; UMUC3 and other invasive BC cells, 20μM): induced apoptosis | cytotoxic effect ([4]; human bladder cancer cell lines, concentration lower than 20 μM): do not show cytotoxic effect | anchorage-independent growth ([4]; human bladder cancer cells, 20~60 μM): significant inhibitory effect on anchorage-independent growth | oxLDL-induced proliferation and mitogenesis [5]: inhibitory effect | cell viability (Cl41 cells): no obvious reduction of cell viability | Cyclin D1 expression [6]: marginal induction of Cyclin D1 | earliest time of significant reduction of Cyclin D1 expression ([7]; UMUC3, 5 μM ISO): 6 h | Cyclin B1 expression ([7]; UMUC3, 5 μM ISO, 24 h): slightly reduced | expression of Cyclin A, Cyclin E, Cyclin B1, CDK4, CDK6, P53, P27, P21 ([7]; UMUC3, different concentrations of ISO, 24 hours): did not show observable inhibition | Cyclin D1 protein expression ([7]; UMUC3, different concentrations of ISO, 24 hours, vs DMSO): concentration-dependent reduction of Cyclin D1 protein expression | cyclin d1 mRNA [8]: marked reduction of cyclin d1 mRNA | Cyclin D1 expression [9]: slight inhibition | endogenous Cyclin D1 vs exogenous GFP-Cyclin D1 protein expression [10]: only downregulated endogenous Cyclin D1 protein expression | earliest time of significant reduction of Cyclin D1 expression ([11]; RT112, 5 μM ISO): 6 h | Cyclin D1 expression ([11]; high grade RT112 cell line, 24h): markedly inhibition of Cyclin D1 expression | SP1-dependent transcriptional activity [12]: dramatically inhibition of SP1-dependent transcriptional activity | anchorage-independent growth (UMUC3 cells [13]): markedly inhibited anchorage-independent growth | SP1 binding to Cyclin D1 promoter region −92~+27 [14]: this binding was impaired | AUC(0-t) [15, 20]: 6090 ± 2810 ng·h/mL | AUC(0-∞) [15, 20]: 6100 ± 2800 ng·h/mL | CLz/F, apparent clearance [15, 20]: 462 ± 172 mL/min/kg | MRT(0-t), mean residence time [15, 20]: 0.70 ± 0.20 h | t1/2z, terminal half-life ([15]; mice, 150 mg/kg oral, non-compartmental model, 150 mg/kg): 1.7 h and 1.72 ± 0.27 h | Caverage ± SD, serum ISO concentration ([15]; 0.033 h): 6800 ± 2100 ng/mL | Caverage ± SD, serum ISO concentration ([15]; 0.083 h): 10740 ± 3520 ng/mL | Caverage ± SD, serum ISO concentration ([15]; 0.170 h): 12350 ± 4790 ng/mL | Caverage ± SD, serum ISO concentration ([15]; 0.250 h): 9230 ± 4840 ng/mL | Caverage ± SD, serum ISO concentration ([15]; 0.500 h): 6220 ± 3600 ng/mL | Caverage ± SD, serum ISO concentration ([15]; 0.750 h): 830 ± 800 ng/mL | Caverage ± SD, serum ISO concentration ([15]; 1.000 h): 290 ± 240 ng/mL | Caverage ± SD, serum ISO concentration ([15]; 1.500 h): 280 ± 140 ng/mL | Caverage ± SD, serum ISO concentration ([15]; 2.000 h): 170 ± 120 ng/mL | Caverage ± SD, serum ISO concentration ([15]; 4.000 h): 30 ± 10 ng/mL | apoptotic cells (UMUC3 cells [16]): did not induce any increases of apoptotic cells | cells in G0/G1 (growth arrest) (UMUC3 cells [16]; 12h): 57.98% | cells in G0/G1 (growth arrest) (UMUC3 cells [16]; 24h): 62.62% | inhibition of anchorage-independent growth [17]: reversed by ectopic expression of GFP-Cyclin D1 | cells in G0/G1 (growth arrest) (UMUC3(GFP) cells): 74.60% | cardiac hypertrophy (cardiac hypertrophy): inhibits cardiac hypertrophy | morphologic changes (UMUC3 cells [18]): shrinkage, rounding, detachment and membrane blebbing | cells in G0/G1 (growth arrest) [19]: 54.61%
